Experimental data as given in ChEMBL document CHEMBL5030567, “Macrocyclic Inhibitors of HGF-Activating Serine Proteases Overcome Resistance to Receptor Tyrosine Kinase Inhibitors and Block Lung Cancer Progression” (J Med Chem, 2021).
In brackets after ≈: the same amount, converted by molar mass. Activity calls are given as the source filed them. The calls are words filed in the database; no cut-off is given here. Numbered stars: 1 amine (or outer) side, 2 acyl side, 3 side chain; on linkers, the order of the positions; unused ones are H or OH. Square brackets hold non-standard residues; d marks the D form. Peptide text beside a SMILES is read from it. X1 = N=C(N)NCCC[C@H](N[*:1])C(=O)c1nc2ccc(C(=O)[*:2])cc2s1

Key:
[1] = tested on: HCC827; experiment: Inhibition of pro-HGF stimulated wound healing in human HCC827 cells preincubated for 30 mins followed by pro-HGF stimulation and measured after 24 hrs by crystal violet staining based assay; format: functional, cell-based
Procedure, shortened: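 HCC827 monolayers grown to confluence, serum-starved overnight, then scratched. Cells were pre-incubated 30 min with inhibitor (10 µM) and stimulated with HGF or pro-HGF for 24 h. Wells stained with crystal violet to score closure. n=3; one-way ANOVA versus pro-HGF alone.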

[2] = Plasma protein binding in mouse assessed as unbound fraction; format: ADME, cell-free
[3] = molecular target: Serine protease hepsin (Homo sapiens, UniProt P05981); experiment: Inhibition of recombinant human C-terminal 10-His tagged hepsin (Arg45 to Leu417) expressed in mouse myeloma cells mediated pro-HGF activation preincubated for 30 mins followed by pro-HGF addition and measured after 1 hr by immunoblotting analysis
Procedure, shortened: (§1)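 Recombinant pro-HGF (10 ng) incubated one hour with matriptase (1 nM), hepsin (10 nM) or HGFA (5 nM), with or without inhibitor. Processing detected by immunoblot with a polyclonal antibody recognizing pro-HGF and the HGF alpha and beta chains; active HGF served as positive control.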

[4] = molecular target: T1, Suppressor of tumorigenicity 14 protein (Homo sapiens) (UniProt Q9Y5Y6); experiment: Inhibition of recombinant human N-terminal met-His6-tagged matriptase catalytic domain (Gly596 to Val855 residues) expressed in Escherichia coli mediated pro-HGF activation preincubated for 30 mins followed by pro-HGF addition and measured after 1 hr by immunoblotting analysis; procedure, shortened: as §1
T1 sequence (whole entry): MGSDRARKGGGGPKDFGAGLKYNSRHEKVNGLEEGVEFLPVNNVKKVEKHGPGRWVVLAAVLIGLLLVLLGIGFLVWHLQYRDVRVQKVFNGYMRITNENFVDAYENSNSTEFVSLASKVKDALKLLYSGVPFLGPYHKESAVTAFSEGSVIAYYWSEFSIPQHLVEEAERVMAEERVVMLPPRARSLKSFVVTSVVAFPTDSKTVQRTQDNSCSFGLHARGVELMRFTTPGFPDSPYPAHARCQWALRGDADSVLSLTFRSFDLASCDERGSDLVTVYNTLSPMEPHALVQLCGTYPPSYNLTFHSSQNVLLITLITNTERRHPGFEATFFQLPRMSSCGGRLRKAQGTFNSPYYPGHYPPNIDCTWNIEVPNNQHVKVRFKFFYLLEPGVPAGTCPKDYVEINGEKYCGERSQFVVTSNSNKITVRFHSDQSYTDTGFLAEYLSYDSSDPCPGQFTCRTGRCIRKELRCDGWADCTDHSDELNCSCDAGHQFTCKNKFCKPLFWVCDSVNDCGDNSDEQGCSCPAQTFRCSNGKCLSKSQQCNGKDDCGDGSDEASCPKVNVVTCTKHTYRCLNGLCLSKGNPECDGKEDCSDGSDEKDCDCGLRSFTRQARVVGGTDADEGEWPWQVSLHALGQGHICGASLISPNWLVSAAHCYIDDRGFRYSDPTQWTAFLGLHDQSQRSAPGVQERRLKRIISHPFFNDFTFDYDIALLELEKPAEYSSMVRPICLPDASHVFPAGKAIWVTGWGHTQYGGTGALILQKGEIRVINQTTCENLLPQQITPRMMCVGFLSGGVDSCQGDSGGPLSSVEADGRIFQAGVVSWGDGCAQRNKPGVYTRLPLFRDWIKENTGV

[5] = tested on: HCC827; experiment: Cytotoxicity against human HCC827 cells assessed as reduction in cell viability at 0.1 to 1 uM after 72 hrs in presence of pro-HGF by crystal violet staining based assay; conditions: dose 0.1-1 µM
[6] = Stability in human plasma assessed as half life; format: ADME, cell-free
[7] = Solubility of compound at pH 7.4; format: physicochemical; conditions: buffer
[8] = Toxicity in NSG mouse assessed as body weight loss at 20 to 100 mg/kg, ip administered for 7 days; format: organism-based; conditions: in vivo, dose 20-100 mg/kg, time 7 day
[9] = molecular target: Coagulation factor X (Homo sapiens, UniProt P00742); experiment: Inhibition of recombinant C-terminal 10His-tagged human coagulation factor 10a (Leu24 to Lys488 residues) expressed in baculovirus infected Sf9 insect cells using Bz-Ile-Glu-Gly-Arg-pNA as substrate preincubated for 30 mins followed by substrate addition by chromogenic assay
[10] = Toxicity in hHGF knock in NSG mouse xenografted with human NCI-H596 cells at 50 mg/kg, ip administered daily for 25 days; format: organism-based; conditions: in vivo, 600 h, time 25 day
[11] = Stability in mouse liver microsomes assessed as half life; format: ADME, Microsome
[12] = molecular target: T2, Hepatocyte growth factor activator serine protease (Homo sapiens) (UniProt Q04756); experiment: Inhibition of recombinant human HGFA serine protease domain mediated pro-HGF activation preincubated for 30 mins followed by pro-HGF addition and measured after 1 hr by immunoblotting analysis; procedure, shortened: as §1
T2 sequence (whole entry): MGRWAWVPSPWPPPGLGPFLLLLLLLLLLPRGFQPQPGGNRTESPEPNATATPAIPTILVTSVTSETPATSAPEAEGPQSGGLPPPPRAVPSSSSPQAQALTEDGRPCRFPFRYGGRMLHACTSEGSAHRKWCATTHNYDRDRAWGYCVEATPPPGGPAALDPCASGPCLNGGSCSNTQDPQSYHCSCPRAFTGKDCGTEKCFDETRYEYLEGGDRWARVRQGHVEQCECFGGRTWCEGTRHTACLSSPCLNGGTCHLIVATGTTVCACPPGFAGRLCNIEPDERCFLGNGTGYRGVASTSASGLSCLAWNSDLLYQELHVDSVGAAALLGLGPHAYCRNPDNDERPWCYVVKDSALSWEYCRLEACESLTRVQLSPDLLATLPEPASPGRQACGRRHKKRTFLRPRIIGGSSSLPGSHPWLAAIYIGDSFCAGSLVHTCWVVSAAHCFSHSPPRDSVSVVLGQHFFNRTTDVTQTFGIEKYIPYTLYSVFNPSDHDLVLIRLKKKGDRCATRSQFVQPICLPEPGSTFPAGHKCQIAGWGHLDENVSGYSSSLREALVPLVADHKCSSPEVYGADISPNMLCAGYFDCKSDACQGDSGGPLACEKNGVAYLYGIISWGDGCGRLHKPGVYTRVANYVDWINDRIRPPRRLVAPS

[13] = Acute toxicity in NSG mouse at 20 to 100 mg/kg, ip administered for 7 days; format: organism-based; conditions: in vivo, dose 20-100 mg/kg, time 7 day
[14] = Stability in mouse plasma assessed as half life; format: ADME, cell-free
[15] = tested on: NCI-H596; experiment: Antitumor activity against human NCI-H596 cells xenografted in hHGF knock in NSG mouse assessed as tumor growth inhibition at 50 mg/kg, ip administered daily for 25 days; format: functional, organism-based; conditions: time 25.0 day
[16] = tested on: EBC-1; experiment: Cytotoxicity against human EBC-1 cells assessed as reduction in cell viability preincubated with compound and pro-HGF for 24 hrs followed by JNJ-38877605 addition and measured after 48 hrs by CellTiter-Glo assay; format: functional, cell-based; conditions: time 72.0 hrs
Procedure, shortened: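 EBC-1 cells pre-incubated 24 h with pro-HGF (100 ng/ml) with or without compound (1 µM), then given MET kinase inhibitor JNJ-38877605 (25 nM). Viability read by CellTiter-Glo after 48 h. Means±S.E.M., n=3; one-way ANOVA with Dunnett's test.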

CC(=O)N[C@@H](CO)C(=O)N[C@@H](CCCCN)C(=O)N[C@@H](CC(C)C)C(=O)N[C@@H](CCCNC(=N)N)C(=O)c1nc2ccc(C(=O)N[C@H](C(N)=O)C(C)C)cc2s1 (Ac-SKL[X1]V-NH2)
inhibition [1]: Active
fraction unbound [2]: 0.167
inhibition [3]: Active
inhibition [4]: Active
Activity [5]: Active
t1/2 [6]: 2.33 h
solubility [7]: 200 µM (≈ 161 µg/mL)
Activity [8]: Non-Toxic
IC50 [9]: 770 nM
Activity [10]: Non-Toxic
t1/2 [11]: > 2.42 h
inhibition [12]: Active
Activity [13]: Non-Toxic
t1/2 [14]: 3.07 h
Activity [15]: Active
Activity [16]: Active
